From the RNAGym collection of RNA variant scans (doi:10.1002/anie.201605470)

B1: Osa-1-4 twister ribozyme (parent)
chain: CCGCCUAACACUGCCAAUGCCGGUCCCAAGCCCGGAUAAAAGUGGAGGGGGCGG

Variants of: B1
Test: self-cleavage, relative activity (ratio to wild type); higher = more cleavage; co-transcriptional
How it was run: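 For each read, cleavage status was taken from whether upstream sequence was present. The reads came from an Oryza sativa twister ribozyme of 54 nucleotides, whose DNA template was synthesised with 97 % wild-type base and 1 % of each other base at the 48 positions downstream of the cleavage site. The template was transcribed in vitro at 37 °C for 2 h with co-transcriptional self-cleavage, and the RNA was reverse-transcribed using a template-switching oligonucleotide, PCR-amplified and deep-sequenced. Relative activity is the fraction cleaved normalised to wild type.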

Q: Which self-cleavage does the source give for A41U A7G here?
A: 0.31

Q: Which self-cleavage does the source give for A41C U12G here?
A: 0.8

Q: For A41C U12A, which self-cleavage is on record?
A: 0.97

Q: Which self-cleavage does the source give for A41C U12C here?
A: 0.55

Q: Which self-cleavage does the source give for G42C G53U here?
A: 0.08

Q: With G42C G53C as the variant, how does the self-cleavage read?
A: 0.07

Q: With G42C G53A as the variant, how does the self-cleavage read?
A: 0.14

Q: With A41U C20A as the variant, how does the self-cleavage read?
A: 0.85

Q: With A41U C20U as the variant, how does the self-cleavage read?
A: 0.95

Q: For A41U C20G, which self-cleavage is on record?
A: 0.19

Q: Which self-cleavage does the source give for A41G U18C here?
A: 0.74

Q: Which self-cleavage does the source give for A41G U18G here?
A: 0.83

Q: For A41G U18A, which self-cleavage is on record?
A: 0.77

Q: With G42A G53U as the variant, how does the self-cleavage read?
A: 0.19

Q: With G42A G53C as the variant, how does the self-cleavage read?
A: 0.1

Q: Which self-cleavage does the source give for G42A G53A here?
A: 0.58

Q: With G42A G44C as the variant, how does the self-cleavage read?
A: 0.57

Q: For G42A G44U, which self-cleavage is on record?
A: 0.31

Q: For G42A G44A, which self-cleavage is on record?
A: 0.5

Q: For A41U U12C, which self-cleavage is on record?
A: 0.91

Q: Which self-cleavage does the source give for A41U U12A here?
A: 1.05

Q: With A41U U12G as the variant, how does the self-cleavage read?
A: 0.69

Q: Which self-cleavage does the source give for A41G C11A here?
A: 0.12

Q: For A41G C11U, which self-cleavage is on record?
A: 0.34

Q: For A41G C11G, which self-cleavage is on record?
A: 0.18

Q: For A41U G35U, which self-cleavage is on record?
A: 0.87

Q: With A41U G35C as the variant, how does the self-cleavage read?
A: 0.77

Q: With A41U G35A as the variant, how does the self-cleavage read?
A: 0.83

Q: Which self-cleavage does the source give for A41U G30C here?
A: 0.04

Q: With A41U G30U as the variant, how does the self-cleavage read?
A: 0.04

Q: For A41U G30A, which self-cleavage is on record?
A: 0.06

Q: With A41G U12G as the variant, how does the self-cleavage read?
A: 0.21

Q: With A41G U12C as the variant, how does the self-cleavage read?
A: 0.78

Q: Which self-cleavage does the source give for A41G U12A here?
A: 0.87

Q: For G42A G50U, which self-cleavage is on record?
A: 0.83

Q: For G42A G50A, which self-cleavage is on record?
A: 0.45

Q: Which self-cleavage does the source give for G42A G50C here?
A: 0.64

Q: For G42A U24G, which self-cleavage is on record?
A: 0.03

Q: With G42A U24A as the variant, how does the self-cleavage read?
A: 0.05

Q: For G42A U24C, which self-cleavage is on record?
A: 0.06

Q: Which self-cleavage does the source give for A41G A8G here?
A: 0.19

Q: With A41G A8C as the variant, how does the self-cleavage read?
A: 0.09

Q: Which self-cleavage does the source give for A41G A8U here?
A: 0.1

Q: For A41G C52A, which self-cleavage is on record?
A: 0.84

Q: For A41G C52U, which self-cleavage is on record?
A: 0.88

Q: With A41G C52G as the variant, how does the self-cleavage read?
A: 0.84

Q: With A41U C27A as the variant, how does the self-cleavage read?
A: 0.18

Q: Which self-cleavage does the source give for A41U C27G here?
A: 0.08

Q: For A41U C27U, which self-cleavage is on record?
A: 0.16

Q: For A41G G30C, which self-cleavage is on record?
A: 0.05

Q: Which self-cleavage does the source give for A41G G30A here?
A: 0.05

Q: Which self-cleavage does the source give for A41G G30U here?
A: 0.05

Q: With A41G C26U as the variant, how does the self-cleavage read?
A: 0.17

Q: Which self-cleavage does the source give for A41G C26G here?
A: 0.09

Q: With A41G C26A as the variant, how does the self-cleavage read?
A: 0.05

Q: For A41U G48C, which self-cleavage is on record?
A: 0.1

Q: Which self-cleavage does the source give for A41U G48U here?
A: 0.07

Q: Which self-cleavage does the source give for A41U G48A here?
A: 0.09

Q: For G42C G51U, which self-cleavage is on record?
A: 0.06

Q: Which self-cleavage does the source give for G42C G51A here?
A: 0.08

Q: For G42C G51C, which self-cleavage is on record?
A: 0.06

Q: For A41G C20G, which self-cleavage is on record?
A: 0.12

Q: For A41G C20A, which self-cleavage is on record?
A: 0.85

Q: For A41G C20U, which self-cleavage is on record?
A: 0.85

Q: With A41G A46U as the variant, how does the self-cleavage read?
A: 0.08

Q: Which self-cleavage does the source give for A41G A46C here?
A: 0.06

Q: For A41G A46G, which self-cleavage is on record?
A: 0.07

Q: For G42U, which self-cleavage is on record?
A: 0.14

Q: For G42A, which self-cleavage is on record?
A: 0.84

Q: For G42C, which self-cleavage is on record?
A: 0.4

Q: With G42A U43A as the variant, how does the self-cleavage read?
A: 0.16

Q: With G42A U43G as the variant, how does the self-cleavage read?
A: 0.16

Q: For G42A U43C, which self-cleavage is on record?
A: 0.11

Q: For A41G G45C, which self-cleavage is on record?
A: 0.05

Q: For A41G G45A, which self-cleavage is on record?
A: 0.09

Q: Which self-cleavage does the source give for A41G G45U here?
A: 0.09

Q: For A41U C52A, which self-cleavage is on record?
A: 1.02

Q: For A41U C52G, which self-cleavage is on record?
A: 1.05

Q: For A41U C52U, which self-cleavage is on record?
A: 1.04

Q: Which self-cleavage does the source give for A41U G51U here?
A: 0.26

Q: With A41U G51C as the variant, how does the self-cleavage read?
A: 0.1

Q: Which self-cleavage does the source give for A41U G51A here?
A: 0.59

Q: With A41U G23C as the variant, how does the self-cleavage read?
A: 0.08

Q: For A41U G23A, which self-cleavage is on record?
A: 0.62
